LMPTP inh = LMPTP phosphatase inhibitors, primary screen, biochemical, fluorescence intensity, uHTS. recombinant LMPTP-A, OMFP fluorogenic substrate. inhibition, % at 20 µM. 360,000 tested, 0.22% active;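 active = compounds that cut the enzyme signal by at least half of the control window in the single-dose screen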;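 also: plate controls were DMSO wells with enzyme plus substrate for no effect and substrate without enzyme for full effect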
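Buffer or medium: Bis-Tris pH 6.0, DTT, detergent; Assay system: LMPTP-A enzyme; Quantity: 0.625 nM enzyme; Detection: endpoint fluorescence intensity; Times: 50 min dark incubation at room temperature; Controls: substrate-only low control, DMSO enzyme-plus-substrate high control; Doses: single 20 µM dose; Read-out: percent inhibition versus substrate-only and uninhibited controls; Reagent: 400 µM OMFP.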
GRK2 inh = compounds blocking aptamer binding on GRK2 – biochemical, human GRK2, bead flow cytometry, HTS, primary screen; Beta-adrenergic receptor kinase 1 (Homo sapiens), P25098; FAM-aptamer displacement from GRK2; inhibition of aptamer binding, % at 10 µM; 330,000 tested, 0.59% active; AID 488847, 2010;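 active = inhibition of aptamer binding above 40%, roughly 3 SD of noise, on plates passing a quality check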;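 also: median bead fluorescence of bound FAM aptamer so fluorescent compounds give negative values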
Target sequence (P25098 whole entry, looked up): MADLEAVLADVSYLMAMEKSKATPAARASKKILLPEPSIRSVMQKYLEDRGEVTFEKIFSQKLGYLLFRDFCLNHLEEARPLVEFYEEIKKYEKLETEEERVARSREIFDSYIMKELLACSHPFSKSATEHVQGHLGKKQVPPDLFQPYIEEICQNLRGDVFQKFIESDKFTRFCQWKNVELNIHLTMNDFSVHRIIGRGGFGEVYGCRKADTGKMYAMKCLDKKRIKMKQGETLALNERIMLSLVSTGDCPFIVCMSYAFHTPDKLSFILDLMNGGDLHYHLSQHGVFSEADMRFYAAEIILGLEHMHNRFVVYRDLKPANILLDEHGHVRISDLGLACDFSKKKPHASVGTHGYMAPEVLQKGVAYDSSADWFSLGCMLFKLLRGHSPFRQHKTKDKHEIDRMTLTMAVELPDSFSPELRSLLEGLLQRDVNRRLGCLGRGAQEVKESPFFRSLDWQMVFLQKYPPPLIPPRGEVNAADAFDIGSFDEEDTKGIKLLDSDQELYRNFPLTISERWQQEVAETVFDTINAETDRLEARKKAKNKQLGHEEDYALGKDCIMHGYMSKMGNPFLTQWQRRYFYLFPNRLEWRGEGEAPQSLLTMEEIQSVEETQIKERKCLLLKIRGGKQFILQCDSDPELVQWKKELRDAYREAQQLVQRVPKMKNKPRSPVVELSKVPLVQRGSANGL
DNMT1 inh = human DNMT1 methyltransferase inhibitors, primary screen, biochemical, molecular beacon, fluorescence, HinP1I cleavage, uHTS; 360,000 tested, 0.83% active; DNA (cytosine-5)-methyltransferase 1 (Homo sapiens), P26358; inhibition (reported as % activation of signal), % at 10 µM; AID 588458, 2011; in the data active = inhibition above about 50%
SUMO1 PPI mod = modulators of SUMO1 protein-protein interactions, primary screen, biochemical, uHTS; SUMO1 binding to a labelled peptide, TR-FRET, 1 h; inhibition, % at 20 µM; Small ubiquitin-related modifier 1 (Homo sapiens), P63165; 360,000 tested, 0.33% active; in the data active = inhibition above about 37%
STEP inh = STEP phosphatase inhibitors, primary screen, biochemical, fluorescence intensity, uHTS | Tyrosine-protein phosphatase non-receptor type 5 (Homo sapiens), P54829 | recombinant STEP, OMFP fluorogenic substrate | inhibition, % at 20 µM | 360,000 tested, 0.25% active;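 active = inhibition at 20 µM, scaled per plate between control wells, above about 37%, limit read from the data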;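 also: 0% = DMSO with enzyme and substrate and 100% = substrate only without enzyme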
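Test system: STEP tyrosine phosphatase / Reagent: OMFP at 25 µM / Doses: 20 µM, 1% DMSO / Read-out: percent inhibition scaled to no-enzyme and uninhibited-enzyme controls, plate-pattern corrected / Detection: FITC-channel fluorescence of OMFP product / Medium: Bis-Tris buffer pH 6.0, 2.5 mM DTT, 0.005% Tween 20 / Schedule: 20 min at room temperature, dark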
Scp1 inh = Scp-1 phosphatase inhibitors, primary screen, biochemical, colorimetric, uHTS; Recombinant Scp1, phosphopeptide, malachite green phosphate absorbance; inhibition, % at 20 µM; 340,000 tested, 0.88% active;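 active = inhibition above about 50% at 20 µM, limit read from the data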;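 also: plate controls were DMSO wells with enzyme for no effect and wells lacking enzyme for full effect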
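assay system = SCP-1 phosphatase catalytic domain, residues 76-261 | buffer or medium = 50 mM Tris acetate pH 5.5, 0.005% Tween-20, 10 mM MgCl2 | incubation = enzyme reaction 45 min at room temperature, colour 5 min, stabilisation 30 min | signal = Phosphate-binding colour reagent, absorbance read at 630 nm | measure = % inhibition at 20 µM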
An asterisk follows results filed as active; ! = repeats disagree. A selection: hits, their analogues and other compounds. The true share with any hit is near 2.2%.

What do the screens show for `CCN(CC)C(=O)c1cccc(-c2csc(C(O)c3cccc(OC)c3)n2)c1` (stereo unspecified)?
LMPTP inh: 1; DNMT1 inh: 2; SUMO1 PPI mod: 1; STEP inh: -1

Results for Cc1ccc(C(O)c2ncc(-c3ccccc3Cl)[nH]2)c(C)c1 (stereo unspecified) ?
LMPTP inh: 0; DNMT1 inh: -4; SUMO1 PPI mod: 0; STEP inh: -1

How did N#C/C(=C\c1ccc(-c2ccc(C(=O)O)cc2)o1)C(=O)Nc1ccc(F)cc1 do in these assays?
LMPTP inh: 7; GRK2 inh: 7; DNMT1 inh: 46; SUMO1 PPI mod: 3; STEP inh: 6; Scp1 inh: 69*

How did O=C(N/N=C/C(Br)=C/c1ccccc1)c1n[nH]c2c1CCC2 do in these assays?
LMPTP inh: 4; GRK2 inh: 0; DNMT1 inh: 57*; SUMO1 PPI mod: 0; STEP inh: 1; Scp1 inh: 6

Results for CCCNS(=O)(=O)c1ccc(NC(=O)Cc2cccs2)cc1 ?
LMPTP inh: -1; GRK2 inh: 1; DNMT1 inh: -3; SUMO1 PPI mod: -2; STEP inh: 2; Scp1 inh: -5

Results for C/C=C\C=C/C(=O)Nc1cccc(C2=NOC3(C2)C[C@@H](C(N)=O)N(C(=O)/C=C/C=C\C)C3)c1 (stereo partly specified) ?
LMPTP inh: 6; GRK2 inh: 11; DNMT1 inh: 64*; SUMO1 PPI mod: 95*; STEP inh: 2; Scp1 inh: 80*

How did COc1cccc(CNC(=O)[C@@H]2CCCN2C(=O)[C@H]2CCCCN2S(=O)(=O)c2ccc(OC)c(C)c2)c1 do in these assays?
LMPTP inh: -1; SUMO1 PPI mod: 2

How did NC(CCc1ccccc1)c1csc(Nc2nccc(C(F)(F)F)n2)n1 (stereo unspecified) do in these assays?
LMPTP inh: -2; DNMT1 inh: -3; SUMO1 PPI mod: -18; STEP inh: 3

Results for O=C(NCCN1CCOCC1)C1CCN(S(=O)(=O)N2CCCCC2)CC1 ?
LMPTP inh: 0; GRK2 inh: 1; DNMT1 inh: 1; SUMO1 PPI mod: 64*; STEP inh: 0; Scp1 inh: 1

What do the screens show for `CCCN(CCC)CCNC(=O)C1CCN(Cc2nc(-c3ccc(Cl)cc3)oc2C)CC1`?
LMPTP inh: 0; GRK2 inh: 96*; DNMT1 inh: -5; SUMO1 PPI mod: 5; STEP inh: -4; Scp1 inh: -11

How did Cc1cn([C@H]2C[C@H](O)[C@@H](CNCc3ccc(-c4cc(Cl)ccc4C(F)(F)F)o3)O2)c(=O)[nH]c1=O do in these assays?
LMPTP inh: 0; DNMT1 inh: -1; SUMO1 PPI mod: -6; STEP inh: -2

What do the screens show for `O=C(CCN1CCc2ccccc2C1)c1ccc2c(c1)OCCO2`?
LMPTP inh: -2; GRK2 inh: 0; DNMT1 inh: 0; SUMO1 PPI mod: -1; STEP inh: 2; Scp1 inh: -5

How did Cc1nc(COC(=O)c2cc(O)c3ccccc3c2O)cs1 do in these assays?
LMPTP inh: 1; DNMT1 inh: -12; SUMO1 PPI mod: -19; STEP inh: -4; Scp1 inh: 69*

Results for O=C(CCc1nc2ccccc2c(=O)[nH]1)NNC(=O)c1ccc(Cl)cc1 ?
LMPTP inh: -1; GRK2 inh: 0; DNMT1 inh: 2; SUMO1 PPI mod: 1; STEP inh: -2; Scp1 inh: -4

How did COc1ccc(C(NC(=O)C2CCN(CCOc3ccc(Cl)cc3Cl)CC2)c2cccs2)cc1 (stereo unspecified) do in these assays?
LMPTP inh: 5; DNMT1 inh: -10; SUMO1 PPI mod: -7; STEP inh: 3

What do the screens show for `CC1(C)CC[C@]2(C(=O)n3ccnc3)CC[C@]3(C)[C@H](C(=O)C=C4[C@@]5(C)C=C(C#N)C(=O)C(C)(C)[C@@H]5CC[C@]43C)[C@@H]2C1`?
LMPTP inh: -2; DNMT1 inh: 60*; SUMO1 PPI mod: 44*; STEP inh: 2; Scp1 inh: 15

Results for O=C(CSC(=S)N1CCCCC1)Nc1nc(-c2ccccc2)c(-c2ccccc2)o1 ?
LMPTP inh: 3; GRK2 inh: 3; DNMT1 inh: 4; SUMO1 PPI mod: 51*; STEP inh: 3; Scp1 inh: 1

What do the screens show for `COc1ccccc1OCC(=O)Nc1ccncc1`?
LMPTP inh: -3; GRK2 inh: 0; DNMT1 inh: 1; SUMO1 PPI mod: 5; STEP inh: 0; Scp1 inh: -6

What do the screens show for `Cc1ccc2cc(CNC[C@H]3O[C@@H](n4cc(C)c(=O)[nH]c4=O)C[C@@H]3O)c(N3CCOCC3)nc2c1`?
LMPTP inh: -1; DNMT1 inh: 7; SUMO1 PPI mod: -1; STEP inh: 3

How did Cc1ccc(-c2cnc(C(O)c3cccc(Cl)c3)[nH]2)cc1 (stereo unspecified) do in these assays?
LMPTP inh: 0; DNMT1 inh: 2; SUMO1 PPI mod: -1; STEP inh: -2

Results for N=c1c2c(-c3ccccc3)c(-c3ccccc3)n(Cc3ccccc3)c2ncn1CCCn1ccnc1 ?
LMPTP inh: 57*; GRK2 inh: 0; DNMT1 inh: 3; SUMO1 PPI mod: -10; STEP inh: 3; Scp1 inh: 29

What do the screens show for `N#Cc1sc2nc(-c3ccccc3)cc(-c3ccco3)c2c1N`?
LMPTP inh: 9; GRK2 inh: 2; DNMT1 inh: 27; SUMO1 PPI mod: 64*; STEP inh: 3; Scp1 inh: 49

What do the screens show for `COc1ccc(NC(=S)NCCc2ccccc2)c(C)c1`?
LMPTP inh: 2; GRK2 inh: 0; DNMT1 inh: 1; SUMO1 PPI mod: -8; STEP inh: 4; Scp1 inh: -2

How did O=C(NCc1ccccn1)c1ccc2c(=O)n3nc(Nc4ccccc4)sc3nc2c1 do in these assays?
LMPTP inh: 0; GRK2 inh: 0; DNMT1 inh: 32; SUMO1 PPI mod: 52*; STEP inh: -4; Scp1 inh: -3

Results for CCC(CO)Oc1cc(NC(=O)c2cccc(OC)c2)c2ncn(C(C)C)c2c1 (stereo unspecified) ?
LMPTP inh: 0; GRK2 inh: 13; DNMT1 inh: -25; SUMO1 PPI mod: 61*; STEP inh: 4; Scp1 inh: 1

From PubChem
